Activity calls are given as the source filed them. No cut-off for these calls is given here.
Columns and labels:
[1] = Cytotoxicity against human KHYG-1 cells assessed as cell viability upto 20 uM after 24 hrs by trypan blue exclusion assay; assay type: cell-based; conditions: read-out: Activity
Outline: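 KHYG-1 cells at 4 × 10^5 cells/ml in RPMI + 0.1% BSA, compound up to 20 µM added for 20 min at RT. RPMI 0.1% BSA added in place of targets, 4 h at 37 °C, then washed ×3 and held 18 to 24 h at 37 °C in complete medium. Trypan blue read: clear cells as percent of total. DMSO vehicle control.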

[2] = target: T1, Perforin-1 (Homo sapiens) (UniProt P14222); experiment: Inhibition of human KHYG-1 NK cells delivered perforin-mediated death of human K562 cells upto 20 uM preincubated for 20 mins with KHYG-1 cells measured after 30 mins by 51Cr release assay; assay type: cell-based; conditions: in the assay text read “measured after 4 hrs” for “measured after 30 mins”
T1 sequence (whole entry): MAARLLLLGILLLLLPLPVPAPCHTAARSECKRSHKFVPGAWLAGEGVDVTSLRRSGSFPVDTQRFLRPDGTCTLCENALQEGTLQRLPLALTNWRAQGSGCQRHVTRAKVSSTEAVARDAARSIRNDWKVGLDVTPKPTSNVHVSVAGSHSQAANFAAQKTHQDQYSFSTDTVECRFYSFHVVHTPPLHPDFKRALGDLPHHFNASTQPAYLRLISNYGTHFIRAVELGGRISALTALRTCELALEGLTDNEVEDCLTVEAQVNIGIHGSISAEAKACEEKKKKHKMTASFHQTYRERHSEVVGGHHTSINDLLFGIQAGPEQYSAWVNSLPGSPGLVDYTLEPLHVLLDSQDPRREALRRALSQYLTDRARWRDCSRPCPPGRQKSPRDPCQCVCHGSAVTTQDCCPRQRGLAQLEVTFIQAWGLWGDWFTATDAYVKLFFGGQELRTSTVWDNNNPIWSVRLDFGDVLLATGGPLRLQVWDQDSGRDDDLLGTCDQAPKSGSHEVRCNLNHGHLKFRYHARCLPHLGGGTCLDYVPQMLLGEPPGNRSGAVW
Outline: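 KHYG-1 NK cells (4 × 10^5/ml, RPMI + 0.1% BSA) given inhibitor up to 20 µM, 20 min at RT. K562 targets labeled with 75 µCi 51Cr for 90 min at 37 °C, added at effector:target 2:1, 4 h at 37 °C. % specific lysis from experimental, spontaneous and maximum release. Mean of triplicates ± SEM; inhibition relative to untreated control, DMSO vehicle control.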

Salmonella typhimurium = experiment: Mutagenic activity in Salmonella Typhimurium TA100 by Ames assay; assay type: toxicity, organism-based; conditions: salmonella enterica subsp. enterica serovar typhimurium
[3] = target: Tumor necrosis factor ligand superfamily member 10 (Homo sapiens) (UniProt P50591); experiment: Inhibition of recombinant TRAIL-mediated death of human Jurkat T cells upto 20 uM after 30 mins by 51Cr release assay; assay type: cell-based
Outline: (§1)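 Fifty thousand 51Cr-labeled Jurkat cells preincubated with 20 µM final inhibitor for 30 min at 37 °C. Anti-Fas agonistic mAb CH11 or recombinant TRAIL, each at 250 ng/mL final, in RPMI with 1% BSA for 2 h. Controls were DMSO diluent and a non-inhibitor at the same concentration; SDS gave maximum release. Supernatant 51Cr γ-counted, triplicates, mean ± SEM.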

[4] = target: T2, Tumor necrosis factor ligand superfamily member 6 (Homo sapiens) (UniProt P48023); experiment: Inhibition of Fas ligand-mediated death of human Jurkat T cells upto 20 uM after 30 mins by 51Cr release assay; assay type: cell-based; outline: as §1
T2 sequence (whole entry): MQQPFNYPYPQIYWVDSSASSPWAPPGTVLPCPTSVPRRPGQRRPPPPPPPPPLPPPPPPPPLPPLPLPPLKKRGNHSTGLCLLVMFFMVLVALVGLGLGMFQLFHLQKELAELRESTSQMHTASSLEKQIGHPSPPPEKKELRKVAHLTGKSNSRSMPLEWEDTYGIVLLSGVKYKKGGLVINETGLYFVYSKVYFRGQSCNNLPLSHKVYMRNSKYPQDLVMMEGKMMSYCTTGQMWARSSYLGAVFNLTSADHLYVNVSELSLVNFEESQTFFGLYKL

[5] = target: Pneumolysin (Streptococcus pneumoniae serotype 4 (strain ATCC BAA-334 / TIGR4)) (UniProt P0C2J9); experiment: Inhibition of Streptococcus pneumoniae pneumolysin-mediated lysis of sheep red blood cells
Outline: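 Single-point test at 20 µM compound, using the perforin/SRBC turbidity format with pneumolysin in place of perforin. Compound in DMSO is preincubated with the lytic protein for at least 30 min. Sheep red blood cells in RBC buffer are then added, and absorbance at 650 nm is read at 0 min and after 15 min at 37 °C. Matching DMSO serves as negative control.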

[6] = target: T1, Perforin-1 (Homo sapiens); experiment: Inhibition of human CD3-CD56+ NK cell delivered perforin-mediated death of human K562 cells upto 20 uM preincubated for 30 mins with human CD3-CD56+ NK cell measured after 4 hrs by 51Cr release assay; assay type: cell-based
Outline: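 Human CD3-CD56+ NK cells taken from donor buffy coats by Ficoll then negative MACS selection. Used same day or after up to 3 days in 100 U/mL IL-2. Up to 2 × 10^5 NK cells with inhibitor, DMSO or medium in RPMI 0.1% BSA, 30 min at RT. 1 × 10^4 51Cr-labeled K562 added, 4 h at 37 °C, % specific lysis, triplicates.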

Pneumolysin (Streptococcus pneumoniae serotype 4 (strain ATCC BAA-334 / TIGR4)), sequence (P0C2J9 whole entry): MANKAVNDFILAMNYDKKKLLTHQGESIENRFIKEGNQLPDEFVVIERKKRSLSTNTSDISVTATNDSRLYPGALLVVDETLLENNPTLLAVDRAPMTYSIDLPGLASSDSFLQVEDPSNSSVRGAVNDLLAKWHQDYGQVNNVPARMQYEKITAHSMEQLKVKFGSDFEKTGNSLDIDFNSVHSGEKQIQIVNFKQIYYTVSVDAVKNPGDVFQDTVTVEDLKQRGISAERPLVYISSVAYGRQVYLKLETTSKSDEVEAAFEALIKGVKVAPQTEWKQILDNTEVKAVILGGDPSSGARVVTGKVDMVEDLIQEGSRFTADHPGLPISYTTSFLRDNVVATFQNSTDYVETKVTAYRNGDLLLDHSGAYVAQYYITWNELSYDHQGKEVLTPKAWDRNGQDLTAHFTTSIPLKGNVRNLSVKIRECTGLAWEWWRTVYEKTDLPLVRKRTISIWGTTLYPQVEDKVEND
Tumor necrosis factor ligand superfamily member 10 (Homo sapiens), sequence (P50591 whole entry): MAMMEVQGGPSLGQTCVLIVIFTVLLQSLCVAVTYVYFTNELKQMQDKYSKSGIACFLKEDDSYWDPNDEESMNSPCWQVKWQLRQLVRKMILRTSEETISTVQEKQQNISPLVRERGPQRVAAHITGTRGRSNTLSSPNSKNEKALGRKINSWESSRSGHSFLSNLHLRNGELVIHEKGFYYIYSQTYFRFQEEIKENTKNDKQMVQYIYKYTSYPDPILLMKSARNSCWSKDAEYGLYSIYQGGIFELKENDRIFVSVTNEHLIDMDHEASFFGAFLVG

COc1ccc2oc(/C=C3\OC(=O)c4c3cc(C)[nH]c4=S)cc2c1
viability at 24 h [1]: 0%
inhibition [2]: 100%

Cc1cc2c(c(=S)[nH]1)C(=O)O/C2=C\c1ccco1
Activity (Salmonella typhimurium): Active

Cc1cc2c(c(=S)[nH]1)C(=O)O/C2=C\c1ccc(C)o1
Activity [3]: inactive
viability at 24 h [1]: 72%
Activity (Salmonella typhimurium): Active
Activity [4]: inactive
Activity [5]: inactive
inhibition [6]: > 70%
inhibition [2]: 50%

Cc1cc2c(c(=S)[nH]1)C(=O)O/C2=C\c1cccs1
Activity (Salmonella typhimurium): Not Active

Cc1cc2c(c(=O)[nH]1)C(=O)O/C2=C\c1cc2ccccc2s1
viability at 24 h [1]: 100%
inhibition [2]: 65%

Cc1cc2c(c(=S)[nH]1)C(=O)O/C2=C\c1ccc[nH]1
Activity (Salmonella typhimurium): Not Active

Cc1cc2c(c(=S)[nH]1)C(=O)O/C2=C\c1ccc(-c2ccccc2)s1
viability at 24 h [1]: 0%
inhibition [2]: 100%

Cc1cc2c(c(=S)[nH]1)C(=O)O/C2=C\c1csc2ccccc12
viability at 24 h [1]: 88%
Activity (Salmonella typhimurium): Not Active
inhibition [2]: 63%

Cc1cc2c(c(=S)[nH]1)C(=O)O/C2=C\c1cc2ccccc2[nH]1
viability at 24 h [1]: 0%
inhibition [2]: 95%
